# Data as given in ChEMBL document CHEMBL2057170, “Synthesis and binding properties of new selective ligands for the nucleobase opposite the AP site” (Bioorg Med Chem, 2012).
# Assays:
# Format in all cases: nucleic-acid assay
# Nucleic Acid [1] = experiment: Binding affinity to DNA 5'-d GCG TAC AP CAT GCG-3' 3'-d CGC ATG A GTA CGC-5' assessed as melting temperature pretreated for 5 mins in presence of 50 mM NaCl
# Summary of the method: (§1)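 UV thermal denaturation at 260 nm used 4 µM duplex (AP = THF) with or without 20 µM ligand in 10 mM HEPES-NaOH pH 7.0, 50 mM NaCl. Samples were preheated 5 min at 80 °C, then slowly cooled. Melts ran 20–80 °C at 1 °C/min. Tm came from non-linear fitting; ΔTm = Tm(+) − Tm(−).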
# Nucleic Acid [2] = experiment: Binding affinity to DNA 5'-d GCG TAC AP CAT GCG-3' 3'-d CGC ATG G GTA CGC-5' assessed as melting temperature pretreated for 5 mins in presence of 50 mM NaCl; summary of the method: as §1
# Nucleic Acid [3] = experiment: Binding affinity to DNA 5'-d GCG TAC AP CAT GCG-3' 3'-d CGC ATG C GTA CGC-5' assessed as melting temperature pretreated for 5 mins in presence of 50 mM NaCl; summary of the method: as §1
# Nucleic Acid [4] = experiment: Binding affinity to DNA 5'-d GCG TAC AP CAT GCG-3' 3'-d CGC ATG T GTA CGC-5' assessed as melting temperature pretreated for 5 mins in presence of 50 mM NaCl; summary of the method: as §1
# Nucleic Acid [5] = experiment: Binding affinity to DNA 5'-d GCG TAC AP CAT GCG-3' 3'-d CGC ATG A GTA CGC-5' assessed as equilibrium association constant by SPR analysis in presence of 50 mM NaCl
# Summary of the method: (§2)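 SPR on BIACORE3000. Hairpin duplexes carrying the AP site (THF) opposite X were 5'-biotin-labelled and immobilized in HBS-N (pH 7.4, 150 mM NaCl). Binding was run in 10 mM HEPES-NaOH pH 7.0 with 50 mM NaCl at 25 °C. Ligand 0.05–2.00 µM was injected at 20 µl/min for 300 s, then 120 s dissociation. Ka came from steady-state affinity analysis with a one-site fit.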
# Nucleic Acid [6] = experiment: Binding affinity to DNA 5'-d GCG TAC AP CAT GCG-3' 3'-d CGC ATG G GTA CGC-5' assessed as equilibrium association constant by SPR analysis in presence of 50 mM NaCl; summary of the method: as §2
# Nucleic Acid [7] = experiment: Binding affinity to DNA 5'-d GCG TAC AP CAT GCG-3' 3'-d CGC ATG C GTA CGC-5' assessed as equilibrium association constant by SPR analysis in presence of 50 mM NaCl; summary of the method: as §2
# Nucleic Acid [8] = experiment: Binding affinity to DNA 5'-d GCG TAC AP CAT GCG-3' 3'-d CGC ATG T GTA CGC-5' assessed as equilibrium association constant by SPR analysis in presence of 50 mM NaCl; summary of the method: as §2
# Nucleic Acid [9] = experiment: Binding affinity to DNA 5'-d GCG TAC AP CAT GCG-3' 3'-d CGC ATG A GTA CGC-5' assessed as melting temperature pretreated for 5 mins in presence of 100 mM NaCl
# Summary of the method: (§3)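 UV thermal denaturation at 260 nm used 4 µM duplex (AP = THF) with or without 20 µM ligand in 10 mM HEPES-NaOH pH 7.0, 100 mM NaCl. Samples were preheated 5 min at 80 °C, then slowly cooled. Melts ran 20–80 °C at 1 °C/min. Tm came from non-linear fitting; ΔTm = Tm(+) − Tm(−).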
# Nucleic Acid [10] = experiment: Binding affinity to DNA 5'-d GCG TAC AP CAT GCG-3' 3'-d CGC ATG G GTA CGC-5' assessed as melting temperature pretreated for 5 mins in presence of 100 mM NaCl; summary of the method: as §3
# Nucleic Acid [11] = experiment: Binding affinity to DNA 5'-d GCG TAC AP CAT GCG-3' 3'-d CGC ATG C GTA CGC-5' assessed as melting temperature pretreated for 5 mins in presence of 100 mM NaCl; summary of the method: as §3
# Nucleic Acid [12] = experiment: Binding affinity to DNA 5'-d GCG TAC AP CAT GCG-3' 3'-d CGC ATG T GTA CGC-5' assessed as melting temperature pretreated for 5 mins in presence of 100 mM NaCl; summary of the method: as §3
Compound,Tm (Nucleic Acid [1]),Tm (Nucleic Acid [2]),Tm (Nucleic Acid [3]),Tm (Nucleic Acid [4]),Ka (Nucleic Acid [5]),Ka (Nucleic Acid [6]),Ka (Nucleic Acid [7]),Ka (Nucleic Acid [8]),Tm (Nucleic Acid [9]),Tm (Nucleic Acid [10]),Tm (Nucleic Acid [11]),Tm (Nucleic Acid [12])
Cc1cn(CCCNCCCNCCCN)c(=O)[nH]c1=O,39.2 °C,37.8 °C,33.8 °C,35.5 °C,0.222 ×10⁶ /M,0.043 ×10⁶ /M,0.063 ×10⁶ /M,0.053 ×10⁶ /M,,,,
NCCCNCCCN,,,,,,,,< 0.001 ×10⁶ /M,,,,
NCCCNCCCNCCCn1ccc(=O)[nH]c1=O,39.1 °C,36.4 °C,32.1 °C,33.9 °C,0.045 ×10⁶ /M,0.001 ×10⁶ /M,0.022 ×10⁶ /M,0.027 ×10⁶ /M,,,,
NCCCNCCCNCCCn1cnc2c(=O)[nH]c(N)nc21,,,,,0.016 ×10⁶ /M,0.047 ×10⁶ /M,6.3 ×10⁶ /M,0.08 ×10⁶ /M,40.4 °C,40.9 °C,40.8 °C,38.1 °C
NCCCNCCCNCCCn1cnc2c(N)ncnc21,,,,,0.057 ×10⁶ /M,0.087 ×10⁶ /M,0.01 ×10⁶ /M,3.9 ×10⁶ /M,40.4 °C,40.8 °C,34.6 °C,43.7 °C
NCCCNCCCNCCCn1ccc(N)nc1=O,35.2 °C,40.5 °C,32.6 °C,32.4 °C,0.002 ×10⁶ /M,0.039 ×10⁶ /M,0.002 ×10⁶ /M,0.001 ×10⁶ /M,,,,
